Publication PMC5692558 (Proceedings of the National Academy of Sciences of the …, 2017)
Entries after “also recorded” stand apart in the source; their conditions may differ.

How the values were obtained:
STAC3 W284S = experiment: ITC, II–III loop with STAC3 W284S; type: binding, human; details: 25 °C, pH 7.4, NAM mutant W284S
human CaV1.2 = experiment: CaV1.2 inactivation; type: cell-based; details: Xenopus oocytes, two-electrode voltage clamp, Ba^2+ or Ca^2+ solution
In short: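 Human CaV1.2 α1c (splice variant a1c77) cRNA (8.2–10.9 ng) was co-injected with rabbit β1 (11.7–15.5 ng), with optional rabbit α2δ (11.7 ng) and human STAC3 isoform a (9.8–13.0 ng). Oocytes were held at 18 °C in OR3 (pH 7.6) and recorded 3–4 d later. BAPTA was pre-injected; perfusate was 40 mM Ba2+ or Ca2+, pH 7.4. P/4 leak subtraction; two-tailed unpaired t test.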

stac^−/− myotubes = details: ref [16], cited from earlier work
[1] = system: skeletal muscle CaV1.1 complex; details: STAC3 W284S; ref [18]; listed as NAM mutation; cited from earlier work
[2] = biological target: T1, STAC3 tandem SH3 domains (residues 245–364) (human, UniProt Q96MF2-1 245-364); experiment: ITC
T1 sequence (looked up): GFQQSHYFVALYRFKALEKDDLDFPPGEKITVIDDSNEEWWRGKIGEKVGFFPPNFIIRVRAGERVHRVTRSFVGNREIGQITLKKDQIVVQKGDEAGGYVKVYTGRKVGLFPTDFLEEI

[3] = biological target: T2, STAC2 tandem SH3 domains with Gln-306 mutated to Leu (human, UniProt Q6ZMT1 296-411, Gln-306 to Leu); experiment: ITC
T2 sequence (looked up): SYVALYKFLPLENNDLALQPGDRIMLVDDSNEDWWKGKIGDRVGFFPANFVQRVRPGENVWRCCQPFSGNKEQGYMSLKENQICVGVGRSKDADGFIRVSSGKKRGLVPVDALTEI

[4] = biological target: T3, STAC1 tandem SH3 domains (residues 288–402) (human, UniProt Q99469 288-402); experiment: ITC
T3 sequence (looked up): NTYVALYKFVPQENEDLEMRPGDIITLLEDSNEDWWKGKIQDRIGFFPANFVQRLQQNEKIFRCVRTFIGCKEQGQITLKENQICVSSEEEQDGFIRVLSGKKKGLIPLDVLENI

[5] = biological target: T4, STAC2 tandem SH3 domains (residues 296–411) (human, UniProt Q6ZMT1 296-411); experiment: ITC
T4 sequence (looked up): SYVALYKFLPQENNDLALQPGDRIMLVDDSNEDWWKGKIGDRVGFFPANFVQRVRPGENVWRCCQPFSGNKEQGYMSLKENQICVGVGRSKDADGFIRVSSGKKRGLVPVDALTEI

CaV1.2 = details: ref [15]; cited from earlier work

CaV1.1 728–775: fragment 728–775 of the CaV1.1 II–III loop (core II–III loop) (NVNEVKDPYPSADFPGDDEEDEPEIPLSPRPRPLAELQLKEKAVPIPE; left off: His6, end not stated, cleaved | maltose-binding protein, end not stated, cleaved)
interaction detected by ITC (STAC3 W284S): no longer able to detect an interaction | interaction detected by ITC (STAC3 W284S; listed as II–III loop peptide): decreases the affinity to levels below detection

IPRAAA: mutation at the binding interface tested for CaV1.2 inactivation (NVNEVKDPYPSADFPGDDEEDEPEAALSPAPRPLAELQLKEKAVPIPE; left off: His6, end not stated, cleaved | maltose-binding protein, end not stated, cleaved)
effect on slowing of CaV1.2 inactivation induced by STAC3 (human CaV1.2): neither mutations at the binding interface (W284S or IPRAAA) nor an outright deletion of both SH3 domains affected the slowing of inactivation

B1: W284S: STAC3 disease mutation linked to Native American myopathy (protein)
chain: MTEKEVLESPKPSFPAETRQSGLQRLKQLLRKGSTGTKEMELPPEPQANGEAVGAGGGPIYYIYEEEEEEEEEEEEPPPEPPKLVNDKPHKFKDHFFKKPKFCDVCARMIVLNNKFGLRCKNCKTNIHEHCQSYVEMQRCFGKIPPGFHRAYSSPLYSNQQYACVKDLSAANRNDPVFETLRTGVIMANKERKKGQADKKNPVAAMMEEEPESARPEEGKPQDGNPEGDKKAEKKTPDDKHKQPGFQQSHYFVALYRFKALEKDDLDFPPGEKITVIDDSNEESWRGKIGEKVGFFPPNFIIRVRAGERVHRVTRSFVGNREIGQITLKKDQIVVQKGDEAGGYVKVYTGRKVGLFPTDFLEEI
modifications: left off: His6, end not stated, cleaved | maltose-binding protein, end not stated, cleaved
effect on EC coupling (stac^−/− myotubes; STAC3 W284S (NAM mutation)): diminished EC coupling; also recorded: large reduction in EC coupling | effect on depolarization-induced calcium release (stac^−/− myotubes; reconstituted stac^−/− myotubes, [17]): drastic reduction in depolarization-induced calcium release | effect on slowing of CaV1.2 inactivation induced by STAC3 (human CaV1.2): neither mutations at the binding interface (W284S or IPRAAA) nor an outright deletion of both SH3 domains affected the slowing of inactivation | recruitment of STAC3 into the skeletal muscle CaV1.1 complex / interaction with CaV1.1 [1]: did not appear to abolish the interaction between CaV1.1 and STAC3

EDEPEIPLSPRPRP (peptide, UniProt Q13698 747-760, looked up) [CaV1.1 747–760 (minimal peptide)]
Kd [2]: 10.6 µM | fold lower affinity than wild type [3]: ~2 fold

B2: deletion of both SH3 domains: truncated STAC3 missing both SH3 domain (1–244) (protein, UniProt Q96MF2 1-244, looked up, fragment)
chain: MTEKEVLESPKPSFPAETRQSGLQRLKQLLRKGSTGTKEMELPPEPQANGEAVGAGGGPIYYIYEEEEEEEEEEEEPPPEPPKLVNDKPHKFKDHFFKKPKFCDVCARMIVLNNKFGLRCKNCKTNIHEHCQSYVEMQRCFGKIPPGFHRAYSSPLYSNQQYACVKDLSAANRNDPVFETLRTGVIMANKERKKGQADKKNPVAAMMEEEPESARPEEGKPQDGNPEGDKKAEKKTPDDKHKQP
effect on slowing of CaV1.2 inactivation induced by STAC3 (human CaV1.2): neither mutations at the binding interface (W284S or IPRAAA) nor an outright deletion of both SH3 domains affected the slowing of inactivation; also recorded: still resulted in slower inactivation

NVNEVKDPYPSADFPGDDEEDEPEIPLSPRPRPLAELQLKEKAVPIPE (domain or fragment, human, UniProt Q13698 728-775, looked up) [CaV1.1 728–775 (core II–III loop)]
fold higher affinity than STAC2 [4]: ~2.4 fold | Kd [5]: 1.85 µM | fold higher affinity than STAC2 [2]: ~2.2 fold

B3: STAC3: human STAC3 isoform a (NP_659501.1) (protein)
chain: GFQQSHYFVALYRFKALEKDDLDFPPGEKITVIDDSNEEWWRGKIGEKVGFFPPNFIIRVRAGERVHRVTRSFVGNREIGQITLKKDQIVVQKGDEAGGYVKVYTGRKVGLFPTDFLEEI
modifications: left off: His6, end not stated, cleaved | maltose-binding protein, end not stated, cleaved
effect on inactivation of CaV1.2 (CaV1.2): dramatic reduction in the speed of inactivation
